ChEMBL document CHEMBL1140876, “Synthesis and antibacterial property of quinolines with potent DNA gyrase activity” (2009)
In brackets after ≈: the same amount, converted by molar mass. Activity calls are given as the source filed them. The calls are words filed in the database; no cut-off is given here.

How the values were obtained:
[1] = tested on: Pseudomonas aeruginosa; test: Antimicrobial activity against Pseudomonas aeruginosa at 15 ug after 24 hrs by disk diffusion method; type: functional; settings: read-out: IZ
Procedure, shortened: (§1)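 Inoculum made in 0.85% saline against McFarland standard, swabbed evenly onto nutrient agar; sterile filter-paper discs set equidistant and loaded with equal volumes of drug at varying amounts; zone of inhibition measured after 24 h at 37 °C; ciprofloxacin reference.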

[2] = tested on: Escherichia coli; test: Antimicrobial activity against Escherichia coli by broth microdilution assay; type: functional
Procedure, shortened: (§2)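 Broth microdilution per NCCLS 1997 in 96-well plate; final inoculum 10^5 cfu/mL; incubated 35.7 °C in air 18–20 h; MIC read as lowest concentration with no visible growth.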

[3] = tested on: Staphylococcus aureus; test: Antimicrobial activity against Staphylococcus aureus at 10 ug after 24 hrs by disk diffusion method; type: functional; settings: read-out: IZ; procedure, shortened: as §1
[4] = tested on: Pseudomonas aeruginosa; test: Antimicrobial activity against Pseudomonas aeruginosa at 10 ug after 24 hrs by disk diffusion method; type: functional; settings: read-out: IZ; procedure, shortened: as §1
[5] = tested on: Klebsiella pneumoniae; test: Antimicrobial activity against Klebsiella pneumoniae by broth microdilution assay; type: functional; procedure, shortened: as §2
[6] = tested on: Bacillus subtilis; test: Antimicrobial activity against Bacillus subtilis at 25 ug after 24 hrs by disk diffusion method; type: functional; settings: read-out: IZ; procedure, shortened: as §1
[7] = tested on: Salmonella typhi; test: Antimicrobial activity against Salmonella typhi by broth microdilution assay; type: functional, Salmonella enterica subsp. enterica serovar Typhi; settings: Salmonella enterica
Procedure, shortened: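 Broth microdilution in 96-well plates following the NCCLS 1997 protocol. Final inoculum was 10^5 cfu/mL, with a control organism run alongside. Plates were incubated at 35.7 °C in air for 18–20 h. MIC is the lowest concentration with no visible growth.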

[8] = tested on: Staphylococcus aureus; test: Antimicrobial activity against Staphylococcus aureus at 25 ug after 24 hrs by disk diffusion method; type: functional; settings: read-out: IZ; procedure, shortened: as §1
[9] = tested on: Klebsiella pneumoniae; test: Antimicrobial activity against Klebsiella pneumoniae at 5 ug after 24 hrs by disk diffusion method; type: functional; settings: read-out: IZ; procedure, shortened: as §1
[10] = tested on: Escherichia coli; test: Antimicrobial activity against Escherichia coli at 10 ug after 24 hrs by disk diffusion method; type: functional; settings: read-out: IZ; procedure, shortened: as §1
[11] = tested on: Klebsiella pneumoniae; test: Antimicrobial activity against Klebsiella pneumoniae at 20 ug after 24 hrs by disk diffusion method; type: functional; settings: read-out: IZ; procedure, shortened: as §1
[12] = tested on: Salmonella typhimurium; test: Antimicrobial activity against Salmonella Typhimurium at 20 ug after 24 hrs by disk diffusion method; type: functional, Salmonella enterica subsp. enterica serovar Typhimurium; settings: Salmonella enterica, read-out: IZ; procedure, shortened: as §1
[13] = tested on: Staphylococcus aureus; test: Antimicrobial activity against Staphylococcus aureus at 15 ug after 24 hrs by disk diffusion method; type: functional; settings: read-out: IZ; procedure, shortened: as §1
[14] = tested on: Pseudomonas aeruginosa; test: Antimicrobial activity against Pseudomonas aeruginosa at 5 ug after 24 hrs by disk diffusion method; type: functional; settings: read-out: IZ; procedure, shortened: as §1
[15] = tested on: Staphylococcus aureus; test: Antimicrobial activity against Staphylococcus aureus by broth microdilution assay; type: functional; procedure, shortened: as §2
[16] = tested on: Staphylococcus aureus; test: Antimicrobial activity against Staphylococcus aureus at 5 ug after 24 hrs by disk diffusion method; type: functional; settings: read-out: IZ; procedure, shortened: as §1
[17] = tested on: Bacillus subtilis; test: Antimicrobial activity against Bacillus subtilis at 15 ug after 24 hrs by disk diffusion method; type: functional; settings: read-out: IZ; procedure, shortened: as §1
[18] = tested on: Bacillus subtilis; test: Antimicrobial activity against Bacillus subtilis at 10 ug after 24 hrs by disk diffusion method; type: functional; settings: read-out: IZ; procedure, shortened: as §1
[19] = tested on: Salmonella typhimurium; test: Antimicrobial activity against Salmonella Typhimurium at 15 ug after 24 hrs by disk diffusion method; type: functional, Salmonella enterica subsp. enterica serovar Typhimurium; settings: Salmonella enterica, read-out: IZ; procedure, shortened: as §1
[20] = tested on: Klebsiella pneumoniae; test: Antimicrobial activity against Klebsiella pneumoniae at 15 ug after 24 hrs by disk diffusion method; type: functional; settings: read-out: IZ; procedure, shortened: as §1
[21] = tested on: Salmonella typhimurium; test: Antimicrobial activity against Salmonella Typhimurium at 10 ug after 24 hrs by disk diffusion method; type: functional, Salmonella enterica subsp. enterica serovar Typhimurium; settings: Salmonella enterica, read-out: IZ; procedure, shortened: as §1
[22] = Inhibition of DNA gyrase assessed as conversion of relaxed pBR322 to supercoiled form
Procedure, shortened: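 Supercoiling in 15 µL reactions: gyrase assay buffer, 150 ng relaxed pBR322, 2–3 µL purified DNA gyrase, 3 h at 37 °C (E. coli); stopped with 50% glycerol/0.25% bromophenol blue; 1% agarose in 1× TBE pH 8.3, 90 V 3 h; ethidium bromide stain; supercoiled band brightness by densitometry. Ciprofloxacin comparator.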

[23] = tested on: Bacillus subtilis; test: Antimicrobial activity against Bacillus subtilis at 20 ug after 24 hrs by disk diffusion method; type: functional; settings: read-out: IZ; procedure, shortened: as §1
[24] = tested on: Salmonella typhimurium; test: Antimicrobial activity against Salmonella Typhimurium at 5 ug after 24 hrs by disk diffusion method; type: functional, Salmonella enterica subsp. enterica serovar Typhimurium; settings: Salmonella enterica, read-out: IZ; procedure, shortened: as §1
[25] = tested on: Escherichia coli; test: Antimicrobial activity against Escherichia coli at 15 ug after 24 hrs by disk diffusion method; type: functional; settings: read-out: IZ; procedure, shortened: as §1
[26] = tested on: Klebsiella pneumoniae; test: Antimicrobial activity against Klebsiella pneumoniae at 25 ug after 24 hrs by disk diffusion method; type: functional; settings: read-out: IZ; procedure, shortened: as §1
[27] = tested on: Pseudomonas aeruginosa; test: Antimicrobial activity against Pseudomonas aeruginosa at 20 ug after 24 hrs by disk diffusion method; type: functional; settings: read-out: IZ; procedure, shortened: as §1
[28] = tested on: Pseudomonas aeruginosa; test: Antimicrobial activity against Pseudomonas aeruginosa by broth microdilution assay; type: functional; procedure, shortened: as §2
[29] = tested on: Pseudomonas aeruginosa; test: Antimicrobial activity against Pseudomonas aeruginosa at 25 ug after 24 hrs by disk diffusion method; type: functional; settings: read-out: IZ; procedure, shortened: as §1
[30] = tested on: Bacillus subtilis; test: Antimicrobial activity against Bacillus subtilis by broth microdilution assay; type: functional; procedure, shortened: as §2
[31] = tested on: Bacillus subtilis; test: Antimicrobial activity against Bacillus subtilis at 5 ug after 24 hrs by disk diffusion method; type: functional; settings: read-out: IZ; procedure, shortened: as §1
[32] = tested on: Salmonella typhimurium; test: Antimicrobial activity against Salmonella Typhimurium at 25 ug after 24 hrs by disk diffusion method; type: functional, Salmonella enterica subsp. enterica serovar Typhimurium; settings: Salmonella enterica, read-out: IZ; procedure, shortened: as §1
[33] = tested on: Klebsiella pneumoniae; test: Antimicrobial activity against Klebsiella pneumoniae at 10 ug after 24 hrs by disk diffusion method; type: functional; settings: read-out: IZ; procedure, shortened: as §1
[34] = Inhibition of DNA gyrase assessed as pBR322 DNA relaxation at 1 uM
Procedure, shortened: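 Relaxation without ATP: gyrase (60 nM) with supercoiled pBR322 DNA (6 nM) and drug at […] for 1 h at 37 °C; relaxation judged by gel. Ciprofloxacin, novobiocin and nalidixic acid comparators.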

[35] = tested on: Staphylococcus aureus; test: Antimicrobial activity against Staphylococcus aureus at 20 ug after 24 hrs by disk diffusion method; type: functional; settings: read-out: IZ; procedure, shortened: as §1
[36] = tested on: Escherichia coli; test: Antimicrobial activity against Escherichia coli at 25 ug after 24 hrs by disk diffusion method; type: functional; settings: read-out: IZ; procedure, shortened: as §1
[37] = tested on: Escherichia coli; test: Antimicrobial activity against Escherichia coli at 20 ug after 24 hrs by disk diffusion method; type: functional; settings: read-out: IZ; procedure, shortened: as §1
[38] = tested on: Escherichia coli; test: Antimicrobial activity against Escherichia coli at 5 ug after 24 hrs by disk diffusion method; type: functional; settings: read-out: IZ; procedure, shortened: as §1

With `O=C(O)c1cn(C2CC2)c2cc(N3CCNCC3)c(F)cc2c1=O` [CIPROFLOXACIN] the zone of inhibition at 15 µg/disc [1] was 16 mm, the MIC50 [2] was 0.015 µg/mL (≈ 0.0453 µM) and the MIC90 [2] was 0.03 µg/mL (≈ 0.0905 µM). The zone of inhibition at 10 µg/disc [3] was 24 mm, the zone of inhibition at 10 µg/disc [4] was 14 mm and the MIC50 [5] was 0.03 µg/mL (≈ 0.0905 µM). It also gave an MIC90 [5] of 0.5 µg/mL (≈ 1.51 µM), a zone of inhibition at 25 µg/disc [6] of 12 mm and an MIC50 [7] of 0.04 µg/mL (≈ 0.121 µM). The MIC90 [7] was 0.15 µg/mL (≈ 0.453 µM), the zone of inhibition at 25 µg/disc [8] was 36 mm and the zone of inhibition at 5 µg/disc [9] was 24 mm. For the same compound, the zone of inhibition at 10 µg/disc [10] was 16 mm, the zone of inhibition at 20 µg/disc [11] was 34 mm and the zone of inhibition at 20 µg/disc [12] was 22 mm. For the same compound, the zone of inhibition at 15 µg/disc [13] was 26 mm, the zone of inhibition at 5 µg/disc [14] was 12 mm and the MIC50 [15] was 0.5 µg/mL (≈ 1.51 µM). The MIC90 [15] was 1 µg/mL (≈ 3.02 µM), the zone of inhibition at 5 µg/disc [16] was 22 mm and the zone of inhibition at 15 µg/disc [17] was 9 mm. For the same compound, the zone of inhibition at 10 µg/disc [18] was 7 mm, the zone of inhibition at 15 µg/disc [19] was 18 mm and the zone of inhibition at 15 µg/disc [20] was 30 mm. The zone of inhibition at 10 µg/disc [21] was 16 mm, the Activity [22] was “Active” and the zone of inhibition at 20 µg/disc [23] was 10 mm. It also gave a zone of inhibition at 5 µg/disc [24] of 14 mm, a zone of inhibition at 15 µg/disc [25] of 18 mm and a zone of inhibition at 25 µg/disc [26] of 36 mm. It also gave a zone of inhibition at 20 µg/disc [27] of 20 mm, an MIC50 [28] of 0.125 µg/mL (≈ 0.377 µM) and an MIC90 [28] of 1 µg/mL (≈ 3.02 µM). The zone of inhibition at 25 µg/disc [29] was 23 mm, the MIC50 [30] was 0.04 µg/mL (≈ 0.121 µM) and the MIC90 [30] was 0.15 µg/mL (≈ 0.453 µM). It also gave a zone of inhibition at 5 µg/disc [31] of 6 mm, a zone of inhibition at 25 µg/disc [32] of 24 mm and a zone of inhibition at 10 µg/disc [33] of 26 mm. For the same compound, the Activity [34] was “Active” and the zone of inhibition at 20 µg/disc [35] was 30 mm.
For `c1ccc(C2c3cc(Cc4ccc5c(c4)C(c4ccccc4)C4Cn6cccc6C4N5)ccc3NC3c4cccn4CC32)cc1` (stereo not given), the zone of inhibition at 15 µg/disc [1] was 26 mm, the MIC50 [2] was 2 µg/mL (≈ 3.42 µM) and the MIC90 [2] was 8 µg/mL (≈ 13.7 µM). The zone of inhibition at 10 µg/disc [3] was 13 mm, the zone of inhibition at 10 µg/disc [4] was 24 mm and the zone of inhibition at 25 µg/disc [36] was 22 mm. It also gave an MIC50 [5] of 0.125 µg/mL (≈ 0.214 µM), an MIC90 [5] of 2 µg/mL (≈ 3.42 µM) and a zone of inhibition at 25 µg/disc [6] of 13 mm. It also gave an MIC50 [7] of 2.51 µg/mL (≈ 4.29 µM), an MIC90 [7] of 5 µg/mL (≈ 8.55 µM) and a zone of inhibition at 20 µg/disc [37] of 21 mm. It also gave a zone of inhibition at 25 µg/disc [8] of 21 mm, a zone of inhibition at 5 µg/disc [9] of 12 mm and a zone of inhibition at 10 µg/disc [10] of 14 mm. For the same compound, the zone of inhibition at 20 µg/disc [11] was 24 mm, the zone of inhibition at 20 µg/disc [12] was 22 mm and the zone of inhibition at 15 µg/disc [13] was 15 mm. It also gave a zone of inhibition at 5 µg/disc [14] of 20 mm, an MIC50 [15] of 128 µg/mL (≈ 219 µM) and an MIC90 [15] of 128 µg/mL (≈ 219 µM). For the same compound, the zone of inhibition at 5 µg/disc [16] was 9 mm, the zone of inhibition at 15 µg/disc [17] was 10 mm and the zone of inhibition at 10 µg/disc [18] was 9 mm. The zone of inhibition at 15 µg/disc [19] was 18 mm, the zone of inhibition at 15 µg/disc [20] was 19 mm and the zone of inhibition at 10 µg/disc [21] was 16 mm. The Activity [22] was “Active”, the zone of inhibition at 20 µg/disc [23] was 12 mm and the zone of inhibition at 5 µg/disc [24] was 10 mm. It also gave a zone of inhibition at 15 µg/disc [25] of 16 mm, a zone of inhibition at 25 µg/disc [26] of 26 mm and a zone of inhibition at 20 µg/disc [27] of 28 mm. For the same compound, the MIC50 [28] was 1 µg/mL (≈ 1.71 µM), the MIC90 [28] was 8 µg/mL (≈ 13.7 µM) and the zone of inhibition at 25 µg/disc [29] was 30 mm. For the same compound, the MIC50 [30] was 0.25 µg/mL (≈ 0.428 µM), the MIC90 [30] was 5 µg/mL (≈ 8.55 µM) and the zone of inhibition at 5 µg/disc [31] was 7 mm. The zone of inhibition at 25 µg/disc [32] was 24 mm, the zone of inhibition at 10 µg/disc [33] was 16 mm and the zone of inhibition at 5 µg/disc [38] was 11 mm. For the same compound, the Activity [34] was “Active” and the zone of inhibition at 20 µg/disc [35] was 17 mm.
